Screening data: PubChem BioAssay, Broad Institute
rRNA inh HTS: selective bacterial rRNA inhibition in E. coli. 350,000 compounds, 1.6% hits. E. coli WT GFP vs humanized-ribosome RFP mutants, fluorescence, 24 h; active compounds read low; DMSO median 0, no signal -100. GFP signal change (wild-type ribosome), % (no concentration beside the values). AID 720706;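 active = significant combined selectivity score with lowered wild-type GFP, culture density cut under 30%, mutant RFP and density less affected; inactive = any of these conditions unmet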
miR-122 sensor: inhibitors of miR-122 in Huh7 cells | Huh7 miR-122 Renilla luciferase sensor, 48 h; neutral wells = 0, positive control = 100 | activation (reporter increase), % at 12.5 µM | 340,000 compounds, 0.3% hits;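 active = mean replicate activation score at least 90 and every replicate individually at or above 90; inconclusive = only one of the two criteria met; inactive = neither criterion met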;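 note: higher luciferase means less miR-122 activity so hits act as miR-122 inhibitors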
Env fusion inh: HIV envelope-mediated fusion inhibition | 360,000 compounds, 1.1% hits | HeLa-JRFL Env/CEM21 cell fusion, luciferase | inhibition, % at 12.3 µM | AID 651610;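 active = mean replicate inhibition score of at least 50 and every replicate individually at or above 50; inconclusive = only one of the two criteria met; inactive = mean below 50 and not all replicates reaching 50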
Vif inh: HIV Vif inhibition; HEK293T cells, Vif self-association by quenched fluorescence, imaging, 24 h; inhibition, % at 7.49 µM; 340,000 compounds, 0.35% hits; AID 602346; in the data active = inhibition above about 50%, passing the limit was not always enough; inconclusive = no clear call, values can overlap the other calls; inactive = below about 31%
S100A4 MyoIIA: inhibitors of human S100A4 binding to myosin IIA peptide; inhibition, % at 10.7 µM; P26447; 360,000 compounds, 0.14% hits; S100A4/TAMRA-MyoIIA peptide fluorescence polarization;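 active = mean inhibition of at least 70% across replicates, with every replicate also reaching that level; inconclusive = mean inhibition reaches 70% but some replicates fall short; inactive = mean inhibition below 70%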
Target sequence (P26447 whole entry, looked up): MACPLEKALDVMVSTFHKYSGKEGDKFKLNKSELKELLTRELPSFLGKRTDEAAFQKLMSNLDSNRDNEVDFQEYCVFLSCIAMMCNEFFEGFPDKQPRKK
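Test system: S100A4 monomer protein; Medium: HEPES pH 7.2 with CaCl2, KCl, NaCl, DTT, Triton; Probe or stimulus: TAMRA-labelled myosin IIA heavy-chain peptide probe, 5 nM; Doses: one dose per compound; Times: polarization read 5 min after assay mix addition, stable 5–60 min; Benchmarks: neutral control DMSO, positive control TFP.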
FN deposit inh: fibronectin deposition inhibition; 350,000 compounds, 0.086% hits; AH1F fibroblasts, Alexa488-fibronectin deposition fluorescence, overnight; inhibition, % at 12.6 µM;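 active = mean inhibition across replicates of 30% or more, regardless of how many single replicates reach that level; inconclusive = mean under 30% yet at least half of replicates reach 30%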
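Material: AH1F fibroblast monolayer depositing Alexa488-labelled fibronectin into matrix / Amount: 10000 AH1F cells per well / Signal: fluorescence 485/525 nm / Medium: DMEM, 2% serum / Compound: single dose, pinned / Incubation: 1 h cell adhesion before compound, then overnight fibronectin incubation / Reagent: Alexa488-FN, 24 nM final / Read-out: inhibition of fibronectin deposition signal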
AID977621: wild-type E. coli growth inhibition versus H69 humanized strain – H69 mutant RFP, wild-type GFP, cherry-pick, dose response | shares compounds with rRNA inh HTS | fluorescence, 24 h | activity change, negative = inhibition at 50 µM | 1,900 tested, under 10 active | AID 977621;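 active = Wild-type ribosome reporter drop at least double the humanized mutant ribosome reporter drop, growth loss under a set limit; inconclusive = no clear call, values can overlap the other calls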;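 note: wild-type GFP and H69 mutant RFP strains grown together 50/50 in each well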
AID977628: growth of wild-type and h24-humanized E. coli strains – h24 mutant RFP vs wild-type GFP, cherry-pick, dose response | shares compounds with rRNA inh HTS | E. coli WT GFP strain growth, fluorescence, 24 h | activity change, negative = inhibition at 50 µM | 1,900 tested, under 10 active | AID 977628;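 active = compound lowering the normal-ribosome reporter at least twice as much as the humanized-ribosome reporter, growth loss under a set limit; inconclusive = no clear call, values can overlap the other calls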;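 note: wild-type GFP and h24 humanized RFP strains co-cultured 1 to 1 per well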
Hits are given with their value; i = inactive; ? = inconclusive; nt = no result shown. The list is not random: actives were taken first. Their share in the collection is about 2.6%.

SMILES	rRNA inh HTS	miR-122 sensor	Env fusion inh	Vif inh	S100A4 MyoIIA	FN deposit inh	AID977621	AID977628
O=C(CSc1nnc(-c2ccccc2F)n1C1CC1)Nc1cccnc1Cl	-16	i	i	i	i	i	i	i
CC(=O)Cc1cc(O)c2ccccc2c1OC(=O)c1ccc(Br)cc1	-14	i	i	?	i	i	i	i
C=C1c2cc3c(cc2NC(=S)N1Cc1ccccc1)OCO3	-27	i	i	i	i	i	i	i
CN(C(=O)c1cccc(NC(=O)Cc2cccc(NC(=O)C3CCN(C(=O)CCc4ccccc4)CC3)c2)c1)C1CC1	-37.9	nt	i	i	i	i	nt	?
COc1ccccc1C1CCN(C(=O)c2ccco2)CC1	-23.3	i	i	i	i	i	i	?
C[C@H](CO)N1C[C@H](C)[C@H](CN(C)Cc2ccc3c(c2)OCO3)Oc2c(NS(C)(=O)=O)cccc2C1=O	i	i	i	nt	i	nt	nt	nt
CC(C)n1c(SCC(=O)N2c3ccccc3Sc3ccccc32)nc2c1c(=O)n(C)c(=O)n2C	nt	i	i	i	nt	i	nt	nt
O=C(CCNc1cccc(Cl)c1)c1cccs1	-20	i	nt	i	i	nt	i	i
Cc1cc(C)c2nc(N(CCCN(C)C)C(=O)C3=COCCO3)sc2c1	i	i	i	i	i	i	nt	nt
Cc1cc(O)c(-c2cc(C(=O)Nc3cccnc3)[nH]n2)cc1C	i	i	i	i	i	i	nt	nt
Cc1cc(C)c(NC(=O)C(C)c2cccc(C(=O)c3ccccc3)c2)c(C)c1 (stereo not given)	-17.3	i	nt	i	i	nt	i	nt
COc1cccc(CN(C)Cc2nc(Cc3ccccc3Cl)no2)c1	-26	nt	i	i	i	i	i	?
C[C@H](CO)N1C[C@H](C)[C@H](CN(C)C(=O)CCCN(C)C)OCCCC[C@H](C)Oc2ccc(NS(=O)(=O)c3cn(C)cn3)cc2C1=O	i	i	i	nt	i	nt	nt	nt
C[C@H](CO)N1C[C@H](C)[C@H](CN(C)C(=O)Nc2ccc3c(c2)OCO3)Oc2c(NC(=O)Nc3ccccc3)cccc2C1=O	-22.0	i	i	nt	i	nt	i	?
CCCNC(=O)N[C@H]1C=C[C@@H](CC(=O)NC2CCC2)O[C@@H]1CO	i	nt	i	nt	i	i	nt	nt
O=C(N[C@H]1CC[C@@H](CC(=O)N2CCCCC2)O[C@@H]1CO)c1cccc(F)c1	i	nt	i	nt	i	nt	nt	nt
Cc1c(CCOC(=O)c2cc([N+](=O)[O-])cc([N+](=O)[O-])c2)sc[n+]1CC(=O)c1ccccc1	i	i	i	i	i	i	nt	nt
O=C(Nc1ccc(C(=O)c2ccccc2)cc1)c1ccccc1	-21.5	nt	i	i	i	i	i	nt
C[C@@H]1CN([C@@H](C)CO)C(=O)c2cc(-c3cncnc3)cnc2O[C@@H]1CN(C)Cc1ccc(Oc2ccccc2)cc1	i	i	i	nt	i	nt	nt	nt
C[C@@H]1CN([C@H](C)CO)C(=O)c2cc(C#CCN(C)C)cnc2O[C@H]1CN(C)Cc1cccc(C(=O)O)c1	i	nt	nt	nt	i	nt	nt	nt
COc1ccc(CN(C)C[C@H]2Oc3ccc(NC(=O)Nc4ccc(C(F)(F)F)cc4)cc3C(=O)N([C@H](C)CO)C[C@H]2C)cc1	i	i	i	nt	i	i	nt	nt
Cc1cc(C(=O)Nc2ccc(Cl)cc2)c(C)n1Cc1cccs1	-29.8	nt	i	i	i	i	i	i
CN(C)CC(=O)N[C@@H]1CC[C@@H](CCNC(=O)Nc2ccc(Cl)cc2)O[C@H]1CO	-27.6	nt	i	nt	i	i	nt	?
COc1ccc(C(=O)c2ccc(N(C)C)cc2)c(OC)c1	i	i	nt	i	i	nt	nt	nt
Cc1cccc(NC(=O)c2cc(-c3cc(Cl)ccc3O)n[nH]2)c1	nt	i	nt	i	nt	nt	nt	nt
SMILES	rRNA inh HTS	miR-122 sensor	Env fusion inh	Vif inh	S100A4 MyoIIA	FN deposit inh	AID977621	AID977628
O=C(Cc1ccccc1Cl)Nc1nc2ccccc2[nH]1	-20.0	i	i	i	i	i	i	?
O=C(Nc1ccccc1F)N1[C@@H]2CNc3ccccc3[C@@H]2[C@@H]1CO	i	i	nt	nt	i	nt	nt	nt
Cc1sc(NC(=O)CN2CCOCC2)nc1-c1ccc2c(c1)CCN2S(=O)(=O)c1ccccc1	-20.8	i	nt	i	i	nt	i	nt
COCC(=O)N[C@H]1CC[C@H](CC(=O)NCc2ccc(Cl)cc2)O[C@@H]1CO	i	nt	i	nt	i	i	nt	nt
CCn1c(CNC(=O)c2ccccc2F)cc2cc(C)ccc21	-20.4	nt	i	i	i	i	?	nt
C[C@H]1CCCCO[C@H](CN(C)C(=O)CCCN(C)C)[C@@H](C)CN([C@@H](C)CO)C(=O)c2cc(NC(=O)Nc3cccc4ccccc34)ccc2O1	i	i	i	nt	i	nt	?	i
Cc1ccccc1S(=O)(=O)c1cc2ccccc2nc1N	-30.1	i	i	i	i	i	i	nt
O=C(Nc1cccc(Cl)c1)N1C[C@@H]2[C@H](c3ccccc31)[C@@H](CO)N2CC1CCCCC1	-55.9	i	nt	nt	nt	nt	?	nt
C[C@@H]1CN([C@@H](C)CO)S(=O)(=O)c2ccc(-c3ccc(F)cc3)cc2O[C@@H]1CN(C)C	i	i	i	nt	i	i	nt	nt
CCCCCCCCN1C(=O)[C@H](CC(=O)NCc2ccc(OC)c(OC)c2)C[C@@]2(C(=O)OCC)CCC=C12	i	nt	i	nt	i	i	nt	nt
Cc1nonc1C1CCCN1C(=O)c1cc(COc2ccc(F)cc2F)on1 (stereo not given)	-27	nt	i	i	i	i	?	nt
C[C@H]1CN([C@@H](C)CO)C(=O)Cc2cc(NC(=O)NC3CCCCC3)ccc2O[C@@H]1CN(C)Cc1ccc(C(F)(F)F)cc1	i	i	i	nt	i	i	nt	nt
CCOC(=O)[C@]12CCCC=C1N(Cc1ccccc1)C(=O)[C@H](CC(=O)NCc1ccc(OC)c(OC)c1)C2	i	nt	i	nt	i	i	nt	nt
CC(=O)N1C[C@@H]2C(c3ccc(Br)cc3)[C@H](C1)N2CC(F)(F)F (stereo not given in full)	i	nt	nt	nt	nt	i	nt	nt
Cc1ccc(C#CC[N+](C)(C)CC#Cc2ccccc2)cc1	-53.9	i	i	i	i	i	nt	?
CC1CCCCN1c1cc(C#N)c(C#N)cc1[N+](=O)[O-] (stereo not given)	nt	i	nt	i	nt	nt	nt	nt
